Screening data as filed in PubChem BioAssay.
In the library only some 4.7% were active in any assay of this set; here they are far more common.
697 NFkB inh – inhibitors of the PMA/ionomycin-induced NF-kB reporter in 697 B cells; 697 B-cell NF-kB luciferase reporter, 16 h; inhibition, % at 4 µM; 330,000 tested, 0.33% active; in the data active = inhibition above about 35%
Jurkat NFkB inh – inhibitors of the PMA/ionomycin-induced NF-kB reporter in Jurkat cells | PMA/ionomycin-induced NF-kB luciferase reporter, luminescence | inhibition, % at 4 µM | 330,000 tested, 0.53% active; in the data active = inhibition above about 50%
IMP-1 inhibitor – inhibitors of Pseudomonas aeruginosa IMP-1 metallo-beta-lactamase | purified IMP-1, nitrocefin hydrolysis, epi-absorbance fluorescence | inhibition, % at 5.6 µM | 290,000 tested, 0.45% active | AID 1556;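 active = inhibition above the mean plus 3 SD of all compounds in the same screening run, cut at about 4.5% in these data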;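 note: 0% = IMP-1 with DMSO and 100% = DMSO wells lacking enzyme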
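assay system = purified recombinant IMP-1 metallo-beta-lactamase enzyme | schedule = 15 min preincubation plus 25 min reaction at 25 °C | signal = Epi-absorbance fluorescence, 480 nm excitation, 530 nm emission | read-out basis = percent inhibition from optical density relative to buffer-blank wells | controls = IMP-1 with DMSO as 0%, enzyme-free DMSO as 100%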
aSyn UTR inh – MLPCN primary screen, SNCA 5' untranslated region; alpha-synuclein 5'UTR reporter, inhibitor activity; AID 1813; inhibition, % (tested at 7.5 µM); 300,000 tested, 0.82% active; in the data active = inhibition above about 60%;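 note: H4 neuroglioblastoma cells stably carrying SNCA 5'UTR luciferase fusion; 0% = DMSO wells and 100% = positive control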
Mdm2 MdmX PPI – disrupts the human Mdm2-MdmX interaction; SaOS-2 split-luciferase Mdm2/MdmX complementation, luminescence; inhibition, % at 8 µM; 330,000 tested, 3% active;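 active = inhibition of at least 50% at 8 µM in the primary screen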
Target sequence (O15151 whole entry, looked up): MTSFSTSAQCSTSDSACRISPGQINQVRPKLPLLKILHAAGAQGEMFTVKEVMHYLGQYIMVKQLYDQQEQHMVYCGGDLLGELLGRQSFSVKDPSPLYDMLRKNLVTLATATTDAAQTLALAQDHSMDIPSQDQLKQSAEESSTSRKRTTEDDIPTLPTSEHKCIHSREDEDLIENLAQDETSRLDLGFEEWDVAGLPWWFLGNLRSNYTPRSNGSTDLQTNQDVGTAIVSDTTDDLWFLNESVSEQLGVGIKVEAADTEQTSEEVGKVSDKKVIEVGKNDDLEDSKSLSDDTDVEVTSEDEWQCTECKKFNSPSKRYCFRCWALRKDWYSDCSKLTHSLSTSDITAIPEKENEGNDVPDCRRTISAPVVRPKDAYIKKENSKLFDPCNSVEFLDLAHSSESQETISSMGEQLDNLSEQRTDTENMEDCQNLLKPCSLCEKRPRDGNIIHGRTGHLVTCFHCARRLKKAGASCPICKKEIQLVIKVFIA
Target sequence (Q00987 whole entry, looked up): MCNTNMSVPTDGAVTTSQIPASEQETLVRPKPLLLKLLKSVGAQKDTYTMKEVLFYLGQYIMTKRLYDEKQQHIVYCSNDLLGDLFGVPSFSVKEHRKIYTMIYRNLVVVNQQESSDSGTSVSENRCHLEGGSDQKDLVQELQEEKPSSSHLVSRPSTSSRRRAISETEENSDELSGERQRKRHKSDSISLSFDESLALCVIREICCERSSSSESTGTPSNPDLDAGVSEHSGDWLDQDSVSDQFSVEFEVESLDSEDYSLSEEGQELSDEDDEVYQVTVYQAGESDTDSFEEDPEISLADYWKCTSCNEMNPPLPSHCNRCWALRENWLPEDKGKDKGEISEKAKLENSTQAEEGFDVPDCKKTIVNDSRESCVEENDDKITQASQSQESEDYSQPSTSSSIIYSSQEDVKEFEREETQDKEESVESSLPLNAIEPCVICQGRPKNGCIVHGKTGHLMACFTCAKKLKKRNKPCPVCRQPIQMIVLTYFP
VIM-2 inh – inhibitors of Pseudomonas aeruginosa VIM-2 metallo-beta-lactamase; purified VIM-2, nitrocefin hydrolysis, epi-absorbance fluorescence; inhibition, % at 5.6 µM; 290,000 tested, 0.89% active; AID 1527;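 active = inhibition above the mean of all tested compounds plus 3 SD, cutoff set per screening run, cut at about 7.5% in these data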;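 note: red hydrolysis product quenches plate fluorescence so inhibitors raise well fluorescence; 0% = enzyme with DMSO and 100% = DMSO without enzyme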
Jurkat NFkB conf – inhibitors of the PMA/ionomycin-induced NF-kB reporter in Jurkat cells, retest; inhibition, % at 4 µM; AID 435020; 2,700 tested, 27% active; shares compounds with Jurkat NFkB inh; Jurkat NF-kB luciferase, 16 h;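 active = inhibition reaching about 45% at 4 µM in either replicate, limit read from the data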;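 note: plate controls were PMA/ionomycin stimulated DMSO wells for no effect and unstimulated DMSO wells for full effect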
* marks the source's active call; other numbers are inactive results; x = no result given.

SMILES	697 NFkB inh	Jurkat NFkB inh	IMP-1 inhibitor	aSyn UTR inh	Mdm2 MdmX PPI	VIM-2 inh	Jurkat NFkB conf
Cc1nc(C(=O)Nc2ccccc2)sc1C1(C)CC(c2cccnc2)=NO1 (stereo unspecified)	-29	-60	x	-111	-27	x	x
O=C(c1ccc(F)cc1F)C1CCN(c2ccc([N+](=O)[O-])cn2)CC1	-44	86*	-1	8	29	1	29
CCc1ccc(C2=NN(C(=O)CCC(=O)O)C(c3cccs3)C2)cc1 (stereo unspecified)	-26	-12	0	-33	23	0	x
CCN(CC)CCCNC(=O)c1nn2c(C(F)(F)F)cc(-c3ccccc3)nc2c1Cl	1	12	-3	4	18	7	x
CCCc1nnc(NC(=O)c2cccc(OC)c2)s1	-96	-77	1	-91	-64	0	x
COC(CNC(=O)C1CC(=O)N(CCc2ccc(C)cc2)C1)OC (stereo unspecified)	10	21	-3	-11	24	-2	x
O=C(NCCOc1ccccc1)c1cc([N+](=O)[O-])ccc1N1CCOCC1	-66	60*	x	x	48	x	57*
Cc1c(NC(=O)Nc2cccc(C(F)(F)F)c2)c(=O)n(-c2ccccc2)n1C	5	-12	-4	-11	-2	-2	x
Oc1cc2c(cc1CN1CCN(c3ncccn3)CC1)OCO2	3	-2	-2	9	34	0	x
O=C(NCCC(=O)N(Cc1ccco1)Cc1cccs1)c1ccc(Br)cc1	14	4	x	x	9	x	x
CC(C)NC(=O)CNc1ccc(C(F)(F)F)cc1[N+](=O)[O-]	1	4	-5	-10	-24	-4	x
Oc1ccc(C2=NNC(=NCc3ccc4c(c3)OCO4)SC2)c(O)c1	-51	52*	-3	-87	35	-3	16
CC(C)(C)NC(=O)C(c1ccc(F)cc1)N(CC1CCCO1)C(=O)CCC(=O)Nc1ccccn1 (stereo unspecified)	11	7	-3	-5	-11	-4	x
O=C(NC12CC3CC(CC(C3)C1)C2)c1ccc(-c2ccccc2Cl)o1	-217	-158	-3	-220	-104	-5	-60
O=C(Nc1ccc(-c2n[nH]c(=S)o2)cc1)c1ccccc1Br	-16	-10	-4	-7	-25	-2	x
CCC(C(=O)OCC(=O)Nc1c(Cl)cccc1Cl)c1ccccc1 (stereo unspecified)	-20	-1	-1	-23	13	3	x
CSc1nnc(C)c(=O)n1COC(=O)COc1ccc(Cl)cc1Cl	-17	-17	-2	-3	-10	-1	x
COc1cccc(OC)c1C(=O)OCC(=O)NC1CCCCCC1	7	-12	x	x	-23	x	x
COc1cc(CN(C2CC2)S(=O)(=O)c2ccccc2Br)cc(OC)c1	7	x	x	x	-24	x	x
Cc1cccc(N2CCN(C(=O)COc3cc4oc(=O)cc(C)c4cc3Cl)CC2)c1C	-26	54*	-1	8	2	-1	8
CC(C)Oc1ccc(C(=O)Nc2cccc(S(=O)(=O)N3CCCC3)c2)cc1	-8	8	x	x	18	x	x
CCCN1CCC(=O)N(CCSc2ccc(OC)cc2)CC1	-2	54*	x	-41	20	x	18
CCCSc1nnc(NC(=O)Nc2ccccc2OC)s1	-43	-39	-1	-144	-49	-2	x
COc1ccc(C(=O)c2ccc(OC)c(N)c2)cc1N	-56	53*	-3	46	31	-3	33
O=C(Nc1nc2ccccc2[nH]1)c1cccc(F)c1	-190	-150	-3	-62	-73	-4	-107
SMILES	697 NFkB inh	Jurkat NFkB inh	IMP-1 inhibitor	aSyn UTR inh	Mdm2 MdmX PPI	VIM-2 inh	Jurkat NFkB conf
CCCCCCCCn1cnc2c(N)c(C)c(C)cc21	21	75*	-1	-24	29	-1	7
CCCCn1c(=O)[nH]c(=O)c2c1nc(-c1ccc(C(F)(F)F)cc1)n2C	7	-9	-3	3	16	-2	x
CCN1C(=O)[C@H]2[C@H]3CN=C(SC)N3[C@@](CC)(C(=O)OC)[C@H]2C1=O	-6	x	x	x	-4	x	x
CC(C)CN(CC(C)C)C(=O)c1cccc(S(=O)(=O)N2CCc3ccccc32)c1	13	11	-2	17	26	-2	x
N#CCC(=O)Nc1ccc(C(=O)NCc2cccc(Cl)c2)cc1	3	9	-3	8	-12	-1	x
CCOc1ccccc1-c1cc(C(=O)N/N=C/c2cccnc2)c2ccccc2n1	22	-5	x	-6	-1	x	x
O=C(/C=C/c1ccc(Cl)c([N+](=O)[O-])c1)NCc1cccnc1	-9	-10	-2	-31	-21	0	x
COc1cc(OC)cc(-c2c(C#Cc3ccsc3)c3cc(-c4ccc(N(C)C)nc4)ccc3n2C)c1	-4	-31	x	x	17	x	x
COc1cccc(C(=O)/C=C/Nc2cc(C)ccc2O)c1	-61	67*	0	-261	-18	-1	-8
Cc1ccc(NC(=O)CN(C)C(=O)COc2cccc3ccc(C)nc23)cc1	-5	-192	x	x	-5	x	13
COc1ccccc1C(=O)Nc1ccc2c(c1)nc(CCNC(=O)c1ccccc1)n2C	-28	54*	-1	-10	44	-2	29
O=C(N/N=C/c1ccccn1)c1ccc(Cl)c(Cl)c1	3	70*	-1	-20	42	1	-2
COc1ccc(/C=C2\SC(=S)N(CCC(=O)N(CCO)Cc3ccccc3)C2=O)cc1OC	19	-10	-4	19	44	-3	x
Cc1cc(/C=C(\C#N)C(=O)Nc2ccccc2F)c(C)[nH]1	-128	-191	-4	-129	-169	-2	-5
O=C(Nc1ncccn1)c1cc([N+](=O)[O-])cc([N+](=O)[O-])c1	-32	12	-2	-16	-24	-2	x
O=C(NCCc1cccc(C(F)(F)F)c1)C1CCC(=O)N(C2CC2)C1 (stereo unspecified)	13	8	-3	-2	-4	-1	x
CCOC(=O)C1CCN(C(=S)Nc2ccc(C)cc2)CC1	6	3	-3	-25	15	-3	x
O=C(COc1ccc([N+](=O)[O-])cc1Cl)N(C1CCCCC1)C1CCS(=O)(=O)C1 (stereo unspecified)	-13	-1	x	x	13	x	x
CCOC(=O)c1c(C)[nH]c(N=Nc2cccc(OC)c2)c1C	-174	-209	-6	-208	-177	-2	-39
O=C(CSc1nnc(-c2ccc(Br)cc2)o1)Nc1cccc(C(=O)O)c1	8	75*	-2	98*	49	-3	18
CCCNC(=O)c1ccc2snnc2c1	-42	-4	-3	12	15	-5	x
CCCC(C)NC(=O)CSc1nc2ccc(C)cc2[nH]1 (stereo unspecified)	16	7	-2	17	26	0	x
